Data taken from ChEMBL document CHEMBL4270513, “Replacement of Arg with Nle and modified D-Phe in the core sequence of MSHs, Ac-His-D-Phe-Arg-Trp-NH2, leads to hMC1R selectivity and pigmentation” (Eur J Med Chem, 2018).
Calls of active or inactive are those of the source. The calls are words filed in the database; no cut-off is given here. Square brackets hold non-standard residues; d marks the D form. Peptide text beside a SMILES is read from it. dPhe(4-CF3) = N[C@H](Cc1ccc(C(F)(F)F)cc1)C(=O)O; dPhe(4-Br) = N[C@H](Cc1ccc(Br)cc1)C(=O)O; dPhe(4-Cl) = N[C@H](Cc1ccc(Cl)cc1)C(=O)O; dPhe(4-F) = N[C@H](Cc1ccc(F)cc1)C(=O)O; d2Nal = N[C@H](Cc1ccc2ccccc2c1)C(=O)O; Nle = CCCC[C@H](N)C(=O)O

Tests used:
Melanocortin receptor 3 [1] = molecular target: T1, Melanocortin receptor 3 (Homo sapiens, UniProt P41968); assay: Agonist activity at human MC3R expressed in HEK293 cells after 3 mins by cAMP assay; assay type: functional, cell-based
T1 sequence (P41968 whole entry): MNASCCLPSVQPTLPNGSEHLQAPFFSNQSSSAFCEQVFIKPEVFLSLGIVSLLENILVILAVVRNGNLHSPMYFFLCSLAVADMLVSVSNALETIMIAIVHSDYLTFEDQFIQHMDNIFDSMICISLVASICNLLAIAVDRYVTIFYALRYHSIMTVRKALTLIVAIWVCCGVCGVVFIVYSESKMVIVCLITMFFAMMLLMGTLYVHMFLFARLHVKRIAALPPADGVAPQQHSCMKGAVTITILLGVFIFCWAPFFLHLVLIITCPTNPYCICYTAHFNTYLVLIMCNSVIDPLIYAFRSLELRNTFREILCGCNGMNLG

[2] = molecular target: T2, Melanocyte-stimulating hormone receptor (Homo sapiens, UniProt Q01726); assay: Displacement of [125I]-[Nle4,d-Phe7]-alpha-MSH from human MC1R expressed in HEK293 cells after 40 mins by gamma counting analysis; assay type: cell-based
Target sequence in this assay (Q01726 whole entry): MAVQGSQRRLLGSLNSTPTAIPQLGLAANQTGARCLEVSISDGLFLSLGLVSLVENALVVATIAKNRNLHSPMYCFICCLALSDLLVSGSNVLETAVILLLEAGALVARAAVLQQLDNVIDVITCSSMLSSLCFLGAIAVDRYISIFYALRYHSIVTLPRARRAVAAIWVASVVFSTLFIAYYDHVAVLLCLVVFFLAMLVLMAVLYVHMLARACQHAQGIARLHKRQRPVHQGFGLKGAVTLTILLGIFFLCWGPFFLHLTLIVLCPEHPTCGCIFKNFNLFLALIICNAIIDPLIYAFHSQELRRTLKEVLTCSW

Melanocortin receptor 3 [3] = molecular target: T1, Melanocortin receptor 3; assay: Displacement of [125I]-[Nle4,d-Phe7]-alpha-MSH from human MC3R expressed in HEK293 cells after 40 mins by gamma counting analysis; assay type: cell-based
[4] = molecular target: T2, Melanocyte-stimulating hormone receptor; assay: Agonist activity at human MC1R expressed in HEK293 cells after 3 mins by cAMP assay; assay type: functional, cell-based
Target sequence in this assay (Q01726 whole entry): as above

Melanocortin receptor 5 [5] = molecular target: T3, Melanocortin receptor 5 (Homo sapiens, UniProt P33032); assay: Agonist activity at human MC5R expressed in HEK293 cells after 3 mins by cAMP assay; assay type: functional, cell-based
T3 sequence (P33032 whole entry): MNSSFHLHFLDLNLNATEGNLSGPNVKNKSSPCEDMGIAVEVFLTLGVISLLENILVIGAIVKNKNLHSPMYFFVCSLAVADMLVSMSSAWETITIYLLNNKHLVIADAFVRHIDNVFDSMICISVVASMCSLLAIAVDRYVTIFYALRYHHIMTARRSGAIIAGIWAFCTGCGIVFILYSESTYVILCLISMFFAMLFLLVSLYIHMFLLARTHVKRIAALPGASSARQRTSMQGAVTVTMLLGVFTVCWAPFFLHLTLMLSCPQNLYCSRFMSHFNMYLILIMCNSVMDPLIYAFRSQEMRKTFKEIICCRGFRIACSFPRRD

Melanocortin receptor 5 [6] = molecular target: T3, Melanocortin receptor 5; assay: Displacement of [125I]-[Nle4,d-Phe7]-alpha-MSH from human MC5R expressed in HEK293 cells after 40 mins by gamma counting analysis; assay type: cell-based
Melanocortin receptor 3 [7] = molecular target: T1, Melanocortin receptor 3; assay: Displacement of [125I]-[Nle4,d-Phe7]-alpha-MSH from human MC3R expressed in HEK293 cells at 10 uM after 40 mins by gamma counting analysis relative to control; assay type: cell-based
Procedure, shortened: (§1)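 Binding efficiency = maximal % displacement of [125I]-NDP-α-MSH observed at 10 μM peptide; 0% displacement at 10 μM scored as no binding.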

[8] = molecular target: T2, Melanocyte-stimulating hormone receptor; assay: Agonist activity at human MC1R expressed in HEK293 cells at 10 uM after 3 mins by cAMP assay relative to MT-2; assay type: functional, cell-based
Procedure, shortened: (§2)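 cAMP produced at a single 10 μM peptide concentration, expressed as % of the response to MT-II run as control; 0% accumulation reported as no activity.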
Target sequence in this assay (Q01726 whole entry, looked up): as the sequence (Q01726 whole entry) above

[9] = molecular target: T2, Melanocyte-stimulating hormone receptor; assay: Displacement of [125I]-[Nle4,d-Phe7]-alpha-MSH from human MC1R expressed in HEK293 cells at 10 uM after 40 mins by gamma counting analysis relative to control; assay type: cell-based; procedure, shortened: as §1
Target sequence in this assay (Q01726 whole entry, looked up): as the sequence (Q01726 whole entry) above

Melanocortin receptor 3 [10] = molecular target: T1, Melanocortin receptor 3; assay: Agonist activity at human MC3R expressed in HEK293 cells at 10 uM after 3 mins by cAMP assay relative to MT-2; assay type: functional, cell-based; procedure, shortened: as §2
Melanocortin receptor 5 [11] = molecular target: T3, Melanocortin receptor 5; assay: Displacement of [125I]-[Nle4,d-Phe7]-alpha-MSH from human MC5R expressed in HEK293 cells at 10 uM after 40 mins by gamma counting analysis relative to control; assay type: cell-based; procedure, shortened: as §1
Melanocortin receptor 5 [12] = molecular target: T3, Melanocortin receptor 5; assay: Agonist activity at human MC5R expressed in HEK293 cells at 10 uM after 3 mins by cAMP assay relative to MT-2; assay type: functional, cell-based; procedure, shortened: as §2
Melanocortin receptor 4 [13] = molecular target: T4, Melanocortin receptor 4 (Homo sapiens, UniProt P32245); assay: Displacement of [125I]-[Nle4,d-Phe7]-alpha-MSH from human MC4R expressed in HEK293 cells after 40 mins by gamma counting analysis; assay type: cell-based
T4 sequence (P32245 whole entry): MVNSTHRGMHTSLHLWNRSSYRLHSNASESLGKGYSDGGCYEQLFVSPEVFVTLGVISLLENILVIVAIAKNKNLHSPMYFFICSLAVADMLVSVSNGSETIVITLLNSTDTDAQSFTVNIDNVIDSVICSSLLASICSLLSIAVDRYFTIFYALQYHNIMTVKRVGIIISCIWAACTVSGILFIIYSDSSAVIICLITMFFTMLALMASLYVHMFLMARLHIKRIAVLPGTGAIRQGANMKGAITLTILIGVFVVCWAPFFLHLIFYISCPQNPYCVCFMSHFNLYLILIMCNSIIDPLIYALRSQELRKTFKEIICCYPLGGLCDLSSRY

Melanocortin receptor 4 [14] = molecular target: T4, Melanocortin receptor 4; assay: Agonist activity at human MC4R expressed in HEK293 cells after 3 mins by cAMP assay; assay type: functional, cell-based
Homo sapiens [15] = organism: Homo sapiens; assay: Selectivity ratio of EC50 for human MC4R to EC50 for human MC1R
Anolis carolinensis = assay: Induction of pigmentation effect in lizard at 3 ug/g, ip at 1 hr post dose; assay type: functional, organism-based
Procedure, shortened: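 Anolis carolinensis lizards, peptide dissolved in saline at 1 mM, single intraperitoneal dose of 3 μg/g body weight; vehicle-injected animals as control. Skin colour change versus pre-injection appearance scored visually and photographed, followed up to 24 h.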

Homo sapiens [16] = organism: Homo sapiens; assay: Selectivity ratio of EC50 for human MC3R to EC50 for human MC1R
Homo sapiens [17] = organism: Homo sapiens; assay: Selectivity ratio of EC50 for human MC5R to EC50 for human MC1R

| SMILES | EC50 (Melanocortin receptor 3 [1]) [µM] | IC50 [2] [µM] | IC50 (Melanocortin receptor 3 [3]) [µM] | EC50 [4] [µM] | EC50 (Melanocortin receptor 5 [5]) [µM] | IC50 (Melanocortin receptor 5 [6]) [µM] | %max (Melanocortin receptor 3 [7]) [%] | Activity [8] [%] | %max [9] [%] | Activity (Melanocortin receptor 3 [10]) [%] | %max (Melanocortin receptor 5 [11]) [%] | Activity (Melanocortin receptor 5 [12]) [%] | IC50 (Melanocortin receptor 4 [13]) [µM] | EC50 (Melanocortin receptor 4 [14]) [µM] | Ratio EC50 (Homo sapiens [15]) | Ratio EC50 (Homo sapiens [16]) | Ratio EC50 (Homo sapiens [17]) | Activity (Anolis carolinensis) |
| --- | --- | --- | --- | --- | --- | --- | --- | --- | --- | --- | --- | --- | --- | --- | --- | --- | --- | --- |
| CC(=O)N[C@@H](Cc1cnc[nH]1)C(=O)N[C@H](Cc1ccccc1)C(=O)N[C@@H](CCCN=C(N)N)C(=O)N[C@@H](Cc1c[nH]c2ccccc12)C(N)=O | 0.0071 | 0.105 | 0.063 | 0.0043 | 0.0039 | 0.109 | – | – | – | – | – | – | – | – | – | – | – | – |
| CC(=O)N[C@@H](Cc1cnc[nH]1)C(=O)N[C@H](Cc1ccccc1)C(=O)N[C@@H](CCCNC(=N)N)C(=O)N[C@@H](Cc1c[nH]c2ccccc12)C(N)=O | – | – | – | – | – | – | 100 | 100 | 100 | 100 | 100 | 63 | – | – | – | – | – | – |
| CCCC[C@H](NC(=O)[C@@H](Cc1ccc2ccccc2c1)NC(=O)[C@H](Cc1cnc[nH]1)NC(C)=O)C(=O)N[C@@H](Cc1c[nH]c2ccccc12)C(N)=O (Ac-H[d2Nal][Nle]W-NH2) | 0.255 | > 1 | > 1 | 0.418 | – | – | 80 | 100 | 65 | 17 | 0 | 0 | > 1 | 0.133 | – | – | – | – |
| CCCC[C@H](NC(=O)[C@@H](Cc1ccccc1)NC(=O)[C@H](Cc1cnc[nH]1)NC(C)=O)C(=O)N[C@@H](Cc1c[nH]c2ccccc12)C(N)=O (Ac-H[dF][Nle]W-NH2) | 0.12 | 0.05 | > 1 | 0.052 | 0.037 | 0.046 | 15 | 100 | 42 | 100 | 44 | 48 | 0.065 | 0.928 | – | – | – | – |
| CCCC[C@H](NC(=O)[C@@H](Cc1ccc(Br)cc1)NC(=O)[C@H](Cc1cnc[nH]1)NC(C)=O)C(=O)N[C@@H](Cc1c[nH]c2ccccc12)C(N)=O (Ac-H[dPhe(4-Br)][Nle]W-NH2) | 0.057 | 0.154 | 0.224 | 0.011 | > 1 | – | 51 | 100 | 61 | 93 | 0 | 33 | 0.053 | 0.036 | – | – | – | – |
| CCCC[C@H](NC(=O)[C@@H](Cc1ccc(C(F)(F)F)cc1)NC(=O)[C@H](Cc1cnc[nH]1)NC(C)=O)C(=O)N[C@@H](Cc1c[nH]c2ccccc12)C(N)=O (Ac-H[dPhe(4-CF3)][Nle]W-NH2) | 0.252 | 0.339 | 0.09 | 0.01 | > 1 | 0.037 | 62 | 100 | 49 | 85 | 37 | 44 | 0.835 | 0.407 | 41 | 25 | > 100 | Active |
| CCCC[C@H](NC(=O)[C@@H](Cc1ccc(F)cc1)NC(=O)[C@H](Cc1cnc[nH]1)NC(C)=O)C(=O)N[C@@H](Cc1c[nH]c2ccccc12)C(N)=O (Ac-H[dPhe(4-F)][Nle]W-NH2) | 0.315 | 0.243 | > 1 | 0.025 | – | – | 13 | 100 | 33 | 100 | 0 | 0 | > 1 | 0.28 | – | – | – | – |

Continued, in another order:

| EC50 (Melanocortin receptor 3 [1]) [µM] | IC50 [2] [µM] | IC50 (Melanocortin receptor 3 [3]) [µM] | EC50 [4] [µM] | EC50 (Melanocortin receptor 5 [5]) [µM] | IC50 (Melanocortin receptor 5 [6]) [µM] | %max (Melanocortin receptor 3 [7]) [%] | Activity [8] [%] | %max [9] [%] | Activity (Melanocortin receptor 3 [10]) [%] | %max (Melanocortin receptor 5 [11]) [%] | Activity (Melanocortin receptor 5 [12]) [%] | IC50 (Melanocortin receptor 4 [13]) [µM] | EC50 (Melanocortin receptor 4 [14]) [µM] | Ratio EC50 (Homo sapiens [15]) | Ratio EC50 (Homo sapiens [16]) | Ratio EC50 (Homo sapiens [17]) | SMILES | Activity (Anolis carolinensis) |
| --- | --- | --- | --- | --- | --- | --- | --- | --- | --- | --- | --- | --- | --- | --- | --- | --- | --- | --- |
| 0.116 | 0.122 | > 1 | 0.0065 | 0.433 | – | 45 | 100 | 81 | 87 | 0 | 52 | > 1 | 0.017 | – | – | – | CCCC[C@H](NC(=O)[C@@H](Cc1ccc(Cl)cc1)NC(=O)[C@H](Cc1cnc[nH]1)NC(C)=O)C(=O)N[C@@H](Cc1c[nH]c2ccccc12)C(N)=O (Ac-H[dPhe(4-Cl)][Nle]W-NH2) | – |
| – | – | > 1 | – | – | – | 65 | 0 | 0 | 0 | 0 | 0 | – | – | – | – | – | CCCC[C@H](NC(=O)[C@@H](Cc1ccccc1)NC(=O)[C@@H]1CCCN1C(C)=O)C(=O)N[C@@H](Cc1c[nH]c2ccccc12)C(N)=O (Ac-P[dF][Nle]W-NH2) | – |
| > 1 | 0.08 | > 1 | > 1 | – | – | 76 | 39 | 30 | 23.1 | 0 | 0 | 0.01 | – | – | – | – | CCCC[C@H](NC(=O)[C@@H](Cc1ccc(Br)cc1)NC(=O)[C@@H]1CCCN1C(C)=O)C(=O)N[C@@H](Cc1c[nH]c2ccccc12)C(N)=O (Ac-P[dPhe(4-Br)][Nle]W-NH2) | – |
| – | – | > 1 | – | – | – | 33 | 0 | 0 | 0 | 0 | 0 | 0.0021 | – | – | – | – | CCCC[C@H](NC(=O)[C@@H](Cc1ccc(C(F)(F)F)cc1)NC(=O)[C@@H]1CCCN1C(C)=O)C(=O)N[C@@H](Cc1c[nH]c2ccccc12)C(N)=O (Ac-P[dPhe(4-CF3)][Nle]W-NH2) | – |
| > 1 | 0.0019 | > 1 | 0.003 | – | – | 35 | 63 | 18 | 23.1 | 0 | 0 | – | – | – | – | – | CCCC[C@H](NC(=O)[C@@H](Cc1ccc(Cl)cc1)NC(=O)[C@@H]1CCCN1C(C)=O)C(=O)N[C@@H](Cc1c[nH]c2ccccc12)C(N)=O (Ac-P[dPhe(4-Cl)][Nle]W-NH2) | – |
| > 1 | 0.00074 | 0.0468 | > 1 | – | – | 35 | 46 | 28 | 56 | 0 | 0 | – | – | – | – | – | CCCC[C@H](NC(=O)[C@@H](Cc1ccc(F)cc1)NC(=O)[C@@H]1CCCN1C(C)=O)C(=O)N[C@@H](Cc1c[nH]c2ccccc12)C(N)=O (Ac-P[dPhe(4-F)][Nle]W-NH2) | – |
